This passage reports IC50 and Activity results from ChEMBL document CHEMBL1147407, “The design and synthesis of novel inhibitors of NADH:ubiquinone oxidoreductase” (Bioorg Med Chem Lett, 2004).

The nature of test [1]: Inhibition of NADH:ubiquinone oxidoreductase from house fly (Musca domestica) flight muscles. It is filed as tissue-based, Muscle tissue. The essentials:
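House fly flight-muscle complex I. Activity was measured as NADH oxidation, followed photometrically at 340 nm, with n-decylubiquinone as the electron acceptor.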

The test system of the next test is Tetranychus urticae. As to the kind of experiment: Acaricidal activity of a compound (300 p.p.m.) was evaluated against Tetranychus urticae infected on bean plants. The class given is functional.

`CC(C)(C)c1ccc(CSc2cc(=O)c3ccccc3o2)cc1` had an IC50 in test [1] of 500 nM. Besides, the Activity with Tetranychus urticae turned out to be 0%.
The compound `Cc1c(SCCc2ccc(C(C)(C)C)cc2)oc2ccccc2c1=O` came in with an IC50 in test [1] of 10 nM. The Activity with Tetranychus urticae is listed as 80%.
For `CC(C)(C)c1ccc(CSc2oc3ccccc3c(=O)c2Cl)cc1`, 6 nM corresponded to half-maximal inhibition in test [1] (IC50). In the test with Tetranychus urticae, this compound yielded an Activity of 50%.
In test [1], `CCc1c(SCc2ccc(C(C)(C)C)cc2)oc2ccccc2c1=O` yielded an IC50 of more than 200 nM. For the same compound, the Activity with Tetranychus urticae is reported as 0%.
On to `Cc1c(NCCc2ccc(C(C)(C)C)cc2)oc2ccccc2c1=O`, for which, in test [1], the midpoint of inhibition, the IC50, lay at 200 nM. The Activity in the test on Tetranychus urticae came to 0%.
As to `Cc1c(S(=O)(=O)Cc2ccc(C(C)(C)C)cc2)oc2ccccc2c1=O`, in test [1], the IC50 came out at 160 nM. Besides, the Activity in the test on Tetranychus urticae was determined as 0%.
The compound `Cc1c(SCc2ccc(C(C)(C)C)cc2)oc2ccccc2c1=O` yielded a concentration for half-maximal inhibition (IC50) in test [1] of 8 nM. Besides, in the test with Tetranychus urticae, the Activity is on record as 100%.
Compound `Cc1c(NCc2ccc(C(C)(C)C)cc2)oc2ccccc2c1=O` displayed a 50% inhibitory concentration (IC50) in test [1] of 20 nM. In the test with Tetranychus urticae, this compound returned an Activity of 0%.

One may read the IC50 as the concentration needed to halve the response being measured. The low end stands for greater potency, the high end for weaker potency.
